Source: ChEMBL document CHEMBL3046104, “Antifeedant diterpenoids against Tribolium castaneum from the stems and twigs of Ceriops tagal (Rhizophoraceae)” (Molecules, 2011)

How the values were obtained:
Tribolium castaneum [1] = test: Antifeedant activity against Tribolium castaneum (red flour beetle) assessed as reduction of food consumption after 3 days by flour disk bioassay relative to control; assay type: functional, organism-based
Procedure, shortened: (§1)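 Adult T. castaneum from a lab colony kept in the dark at 28–30 °C, 70%–80% RH, starved 24 h. Treated flour disks (36–39 mg) air-dried overnight, then equilibrated 48 h at 28–30 °C. Twenty unsexed, group-weighed adults per vial for 3 days; uneaten disk weighed against controls. Insect-free treated vials corrected for solvent evaporation. Six replicates; 10–1000 ppm; EC50 by linear regression.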

Tribolium castaneum [2] = test: Antifeedant activity against Tribolium castaneum (red flour beetle) assessed as reduction of food consumption at 1000 ppm after 3 days by flour disk bioassay relative to control; assay type: functional; procedure, shortened: as §1
Tribolium castaneum [3] = test: Antifeedant activity against Tribolium castaneum (red flour beetle) assessed as reduction of food consumption at 300 ppm after 3 days by flour disk bioassay relative to control; assay type: functional; procedure, shortened: as §1
Tribolium castaneum [4] = test: Antifeedant activity against Tribolium castaneum (red flour beetle) assessed as reduction of food consumption at 100 ppm after 3 days by flour disk bioassay relative to control; assay type: functional; procedure, shortened: as §1
Tribolium castaneum [5] = test: Antifeedant activity against Tribolium castaneum (red flour beetle) assessed as reduction of food consumption at 30 ppm after 3 days by flour disk bioassay relative to control; assay type: functional; procedure, shortened: as §1
Tribolium castaneum [6] = test: Antifeedant activity against Tribolium castaneum (red flour beetle) assessed as reduction of food consumption at 10 ppm after 3 days by flour disk bioassay relative to control; assay type: functional; procedure, shortened: as §1

| Structure (SMILES) | EC50 (Tribolium castaneum [1]) [ppm] | level, % of control (Tribolium castaneum [2]) [%] | level, % of control (Tribolium castaneum [3]) [%] | level, % of control (Tribolium castaneum [4]) [%] | level, % of control (Tribolium castaneum [5]) [%] | level, % of control (Tribolium castaneum [6]) [%] |
| --- | --- | --- | --- | --- | --- | --- |
| C=C[C@@]1(C)CC[C@@]2(C)[C@@H](CC[C@@]3(C)[C@@H]2C=C(O)C(=O)[C@@]32CO2)C1 [TAGALSIN A] | 375.3 | 40.05 | 53.15 | 73.43 | 88.28 | 97.56 |
| C=C[C@@]1(C)CC[C@@]2(C)[C@@H](CC[C@@]3(C)[C@@H]2C=C(O)C(=O)[C@]32CO2)C1 [TAGALSIN B] | 277.6 | 38.85 | 47.65 | 65.32 | 84.17 | 95.23 |
| C=C[C@@]1(C)CC[C@@]2(C)[C@@H](CC[C@](C)(C(C)=O)[C@@H]2CC(=O)O)C1 [TAGALSIN H] | 285.4 | 35.41 | 49.12 | 63.26 | 73.72 | 92.86 |
| CC(=O)O[C@@H]1C[C@H](O)[C@@]23CO[C@@H](O)[C@]1(C)[C@@H]2C[C@@H](O)[C@]1(C)[C@@H]3C(=O)[C@H](OC(C)=O)[C@@]2(C)[C@H](c3ccoc3)C[C@H]3O[C@]321 [TOOSENDANIN] | 66 |  |  |  |  |  |
